CC50, IC50 and inhibition data for 33 compounds are collected here from ChEMBL document CHEMBL4382256, “Design and Synthesis of Marine Phidianidine Derivatives as Potential Immunosuppressive Agents” (J Med Chem, 2018).

Active and inactive are the calls of the source. The rule behind the calls is not given here. Where only a bound is given, the exact number is not on record here.

The nature of series [1]: Cytotoxicity against BALB/c mouse splenocytes after 48 hrs by CCK-8 assay. The format is cell-based, Splenocyte. The procedure, abridged:
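Fresh female BALB/c splenocytes (1×10^6 cells), RBC-depleted with ammonium chloride, cultured in triplicate in RPMI 1640/10% FBS with penicillin/streptomycin at 37 °C, 5% CO2 for 48 h with or without compound (DMSO stock diluted in medium). CCK-8 added, 6-8 h further incubation, absorbance 450 nm (570 nm calibration). CC50 from log(inhibitor) vs normalized response non-linear fit.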
(Formazan colour is commonly taken as a measure of viable cells.)

The test system of series [2] is Splenocyte. The experiment in a line: Immunosuppressive activity in BALB/c mouse splenocytes assessed as inhibition of concanavalin A stimulated T-cell proliferation by measuring [3H]-thymidine uptake preincubated for 48 hrs followed by concanavalin A stimulation and [3H]-thymidine addition for 8 hrs measured after 48 hrs by beta-scintillation counting analysis. The class given is functional, cell-based. The procedure, abridged:
(§1)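 Female BALB/c splenocytes (5×10^5 cells), triplicate, with or without compound, stimulated with Con A 5 μg/ml (T cells) or LPS (E. coli 055:B5) 10 μg/ml (B cells). Culture 48 h at 37 °C, 5% CO2. Pulsed 8 h with 0.5 μCi/well [3H]thymidine, harvested to glass fiber filters, beta scintillation counted. IC50 from log(inhibitor) vs normalized response non-linear fit.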

The test system of series [3] is Splenocyte. The experiment in a line: Immunosuppressive activity in BALB/c mouse splenocytes assessed as inhibition of LPS-stimulated B-cell proliferation by measuring [3H]-thymidine uptake preincubated for 48 hrs followed by LPS stimulation and [3H]-thymidine addition for 8 hrs measured after 48 hrs by beta-scintillation counting analysis. The format is functional, cell-based. The procedure, abridged:
as §1

The subject of series [4] is Splenocyte. The series can be described thus: Immunosuppressive activity in BALB/c mouse splenocytes assessed as inhibition of concanavalin A stimulated T-cell proliferation by measuring [3H]-thymidine uptake at 50 uM preincubated for 48 hrs followed by concanavalin A stimulation and [3H]-thymidine addition for 8 hrs measured after 48 hrs by beta-scintillation counting analysis. The format is functional, cell-based. The gist of the method:
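Female BALB/c splenocytes (5×10^5 cells), triplicate, compound at 50 μM, Con A 5 μg/ml stimulation, 48 h at 37 °C, 5% CO2. Pulsed 8 h with 0.5 μCi/well [3H]thymidine, harvested to glass fiber filters, counted by beta scintillation.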

For the compound `COc1cccc(-c2nc(Cc3c[nH]c4ccccc34)no2)c1`, in series [1], it took 18.4 µM to reach half-maximal cytotoxicity (CC50 at 48 h). For the same compound, the figures for the IC50 in the series on Splenocyte [2] and in the series with Splenocyte [3] were 18.5 µM and 11.1 µM, respectively.
For `CCCCCCc1ccc(-c2nc(-c3cc(OC)c(OC)c(OC)c3)no2)cc1`, the CC50 (as a rule, the concentration giving 50% cytotoxicity) at 48 h in series [1] came to 25 µM. The IC50 (commonly the concentration at which inhibition is half-maximal) in the series on Splenocyte [2] was found to be 23.8 µM; in the series on Splenocyte [3] it was 22.9 µM.
As for `COc1cc(-c2noc(-c3ccc(NC(=O)OC(C)(C)C)cc3)n2)cc(OC)c1OC`, the CC50 at 48 h in series [1] came to 9.2 µM. The IC50 in the series with Splenocyte [2] amounted to 1.6 µM; in the series on Splenocyte [3] it was 2.2 µM.
The corresponding values for `CCc1ccc(-c2noc(Cc3c[nH]c4ccccc34)n2)cc1` are 24.4 µM, 7.5 µM and 13.9 µM.
In series [1], `COc1cc(-c2noc(C34CCC(NC(=O)OC(C)(C)C)(CC3)CC4)n2)cc(OC)c1OC` displayed a CC50 at 48 h of 12.7 µM. Further, the results for the IC50 with Splenocyte [2] and with Splenocyte [3] were 2.5 µM and 3.6 µM, respectively.
With `c1ccc(-c2noc(Cc3c[nH]c4ccccc34)n2)cc1`, the CC50 at 48 h in series [1] was more than 50 µM. The IC50 with Splenocyte [2] and in the series with Splenocyte [3] was more than 50 µM in each case.
`CCCCc1ccc(-c2nc(-c3cc(OC)c(OC)c(OC)c3)no2)cc1` returned a CC50 at 48 h in series [1] of 21.2 µM. Besides, the figures for the IC50 with Splenocyte [2] and in the series on Splenocyte [3] were more than 50 µM and 36.2 µM, respectively.
The like results for `COc1ccc(-c2nc(Cc3c[nH]c4ccccc34)no2)c(OC)c1` were, in that order, 9.3 µM, 8.6 µM and 4.7 µM.
Compound `COc1ccc(Br)c(-c2nc(Cc3c[nH]c4ccccc34)no2)c1` gave a CC50 at 48 h in series [1] of 33.6 µM. Besides, the IC50 came out at 13.3 µM in the series on Splenocyte [2] and 6.9 µM in the series with Splenocyte [3].
Consider `N=C(N)NCCNc1noc(Cc2c[nH]c3ccccc23)n1`, for which, in the series on Splenocyte [4], the inhibition result is “inactive”.
Turning to `COc1cc(-c2noc(C34CCC(N)(CC3)CC4)n2)cc(OC)c1OC`, the CC50 at 48 h in series [1] turned out to be 25.8 µM. Moreover, the IC50 in the series with Splenocyte [2] is 4.8 µM; in the series on Splenocyte [3] it was 4.1 µM.
`COc1cc(-c2noc(C34CC5CC(CC(C5)C3)C4)n2)cc(OC)c1OC` gave a CC50 at 48 h in series [1] of 26.5 µM. The results for the IC50 in the series on Splenocyte [2] and with Splenocyte [3] were 2.7 µM and 18.8 µM, respectively.
On to `CCCCc1nc(Cc2c[nH]c3ccccc23)no1`, for which, in series [1], the CC50 at 48 h was more than 50 µM. For the same compound, the IC50 in the series on Splenocyte [2] and with Splenocyte [3] was more than 50 µM in each case.
`COc1cc(-c2noc(Cc3c[nH]c4ccccc34)n2)cc(OC)c1OC`: the CC50 at 48 h in series [1] is more than 50 µM. Further, the IC50 with Splenocyte [2] was more than 50 µM; in the series with Splenocyte [3], 2.8 µM.
The compound `COc1cc(OC)cc(-c2nc(Cc3c[nH]c4ccccc34)no2)c1` had a CC50 at 48 h in series [1] of more than 50 µM. Also, the IC50 in the series with Splenocyte [2] is more than 50 µM; in the series on Splenocyte [3], 13.9 µM.
`COc1cc(-c2noc(-c3cccc(N)c3)n2)cc(OC)c1OC` yielded a 50% cytotoxic concentration (CC50) at 48 h in series [1] of 8.2 µM. Besides, the IC50 in the series with Splenocyte [2] was found to be 7 µM; in the series with Splenocyte [3], 5.5 µM.
As to `N=C(N)NCCCCNc1noc(Cc2c[nH]c3ccccc23)n1`, the inhibition entry in the series on Splenocyte [4] was “inactive”.
The compound `COc1cc(-c2noc(-c3cc(OC)c(OC)c(OC)c3)n2)cc(OC)c1OC` displayed a CC50 at 48 h in series [1] of more than 50 µM. For the same compound, the IC50 with Splenocyte [2] was 5.5 µM; with Splenocyte [3] it was more than 50 µM.
Turning to `Fc1ccc(-c2nc(Cc3c[nH]c4ccccc34)no2)c(C(F)(F)F)c1`, it took 40.6 µM to reach half-maximal cytotoxicity in series [1] (CC50 at 48 h). In addition, the IC50 was 15.7 µM with Splenocyte [2] and 9.7 µM in the series with Splenocyte [3].
`COc1cc(/C(N)=N/OC(=O)Cc2c[nH]c3ccccc23)cc(OC)c1OC` returned a CC50 at 48 h in series [1] of 37.3 µM. The IC50 in the series with Splenocyte [2] was 19.5 µM; with Splenocyte [3], 10.4 µM.
In turn, `COc1ccccc1-c1nc(Cc2c[nH]c3ccccc23)no1` registered a CC50 at 48 h in series [1] of 42.2 µM. Besides, the IC50 in the series with Splenocyte [2] stood at 16.7 µM; with Splenocyte [3] it was 11.1 µM.
With `Fc1ccccc1-c1nc(Cc2c[nH]c3ccccc23)no1`, in series [1], the CC50 at 48 h is more than 50 µM. Besides, the IC50 with Splenocyte [2] and with Splenocyte [3] was more than 50 µM in each case.
In turn, `COc1cc(C(=O)O/N=C(\N)Cc2c[nH]c3ccccc23)cc(OC)c1OC` registered a CC50 at 48 h in series [1] of 10.1 µM. Further, the IC50 was determined as 11.9 µM in the series with Splenocyte [2] and 6.8 µM in the series with Splenocyte [3].
The like results for `CCc1ccc(-c2nc(-c3cc(OC)c(OC)c(OC)c3)no2)cc1` were, in that order, 31.3 µM, more than 50 µM and more than 50 µM.
The like results for `O=[N+]([O-])c1ccc(-c2noc(Cc3c[nH]c4ccccc34)n2)cc1` were, in that order, more than 50 µM, more than 50 µM and more than 50 µM.
The like results for `COc1ccc(-c2nc(Cc3c[nH]c4ccccc34)no2)cc1` were, in that order, more than 50 µM, more than 50 µM and more than 50 µM.
Take `COc1cc(-c2noc(C3CC4(C3)CC(F)(F)C4)n2)cc(OC)c1OC`: in series [1], the CC50 at 48 h stood at 28.5 µM. In addition, the half-maximal inhibitory concentration (IC50) in the series on Splenocyte [2] was found to be 5.2 µM; in the series with Splenocyte [3], 5.6 µM.
With `CCCCc1ccc(-c2nc(Cc3c[nH]c4ccccc34)no2)cc1`, half-maximal cytotoxicity in series [1] (CC50 at 48 h) was put at 8.2 µM. Further, the figures for the IC50 with Splenocyte [2] and with Splenocyte [3] were 11.2 µM and 9.8 µM, respectively.
In series [1], `Clc1ccc(-c2noc(Cc3c[nH]c4ccccc34)n2)cc1` returned a CC50 at 48 h of 42.8 µM. In addition, the IC50 with Splenocyte [2] was 22.6 µM; in the series with Splenocyte [3], more than 50 µM.
The corresponding values for `COc1ccc(OC)c(-c2nc(Cc3c[nH]c4ccccc34)no2)c1` are more than 50 µM, more than 50 µM and 8.4 µM.
For the compound `N=C(N)NCCCCCNc1noc(Cc2c[nH]c3ccccc23)n1`, the inhibition result with Splenocyte [4] is “inactive”.
Turning to `COc1cc(-c2noc(-c3ccccc3)n2)cc(OC)c1OC`, the CC50 at 48 h in series [1] was more than 50 µM. Moreover, the IC50 in the series on Splenocyte [2] and in the series on Splenocyte [3] was more than 50 µM in each case.
With `Fc1ccc(-c2noc(Cc3c[nH]c4ccccc34)n2)cc1`, in series [1], half-maximal cytotoxicity (CC50 at 48 h) was put at 13.6 µM. Also, the IC50 is 5.4 µM in the series on Splenocyte [2] and 13.6 µM in the series on Splenocyte [3].
